Measured values published in ChEMBL document CHEMBL5233202, “Metabolically stable apelin-analogues, incorporating cyclohexylalanine and homoarginine, as potent apelin receptor activators” (RSC Med Chem, 2021).
Non-standard residues stand in square brackets, D forms with d. Residues, ends and D or L forms follow the SMILES beside them. Phe(4-Br) = N[C@@H](Cc1ccc(Br)cc1)C(=O)O; hArg = N=C(N)NCCCC[C@H](N)C(=O)O; Cha = N[C@@H](CC1CCCCC1)C(=O)O; NMeL = CN[C@@H](CC(C)C)C(=O)O; Nle = CCCC[C@H](N)C(=O)O; Aib = CC(C)(N)C(=O)O

Assays:
Mus musculus [1] = assay: Hypotensive effect in anesthetized wild type mouse assessed as change in mean arterial blood pressure at 1.4 uM/Kg, iv administered via right jugular vein measured for 60 mins; assay type: functional; conditions: 1 h
Summary of the method: (§1)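 Anesthetized mice received peptide at 1.4 μM kg−1 body weight, or equal-volume saline, by injection into the right jugular vein (n = 3). HR, MABP, SBP and DBP were recorded from blood pressure traces and reported as mean ± S.E.M.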

Mus musculus [2] = assay: Hypotensive effect in anesthetized wild type mouse assessed as total time duration of hypotensive effect at 1.4 uM/Kg, iv administered via right jugular vein measured for 60 mins; assay type: functional; conditions: 1 h; summary of the method: as §1
[3] = Stability in human plasma assessed as half life at 1 mM measured for 24 hrs by LC-MS analysis; assay type: ADME, cell-free
Summary of the method: (§2)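 Plasma (20 μL, human or murine) prewarmed to 37 °C, then 5 μL of 1 mM peptide added and incubated at 37 °C. Samples quenched at 1, 3, 6 and 24 h with 6 M GuHCl/80% ACN and Dans-YVG internal standard, centrifuged, solid-phase extracted and analyzed by LC-MS. Peptide/standard peak-area ratio normalized to 0 h; triplicates.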

Apelin receptor [4] = molecular target: T1, Apelin receptor (Homo sapiens, UniProt P35414); assay: Activation of recombinant human APJ receptor expressed in rat Chem-5 cells assessed as increase in Ca2+ mobilization by FLIPR Calcium 6-QF fluorescent dye based assay; assay type: cell-based
T1 sequence (P35414 whole entry): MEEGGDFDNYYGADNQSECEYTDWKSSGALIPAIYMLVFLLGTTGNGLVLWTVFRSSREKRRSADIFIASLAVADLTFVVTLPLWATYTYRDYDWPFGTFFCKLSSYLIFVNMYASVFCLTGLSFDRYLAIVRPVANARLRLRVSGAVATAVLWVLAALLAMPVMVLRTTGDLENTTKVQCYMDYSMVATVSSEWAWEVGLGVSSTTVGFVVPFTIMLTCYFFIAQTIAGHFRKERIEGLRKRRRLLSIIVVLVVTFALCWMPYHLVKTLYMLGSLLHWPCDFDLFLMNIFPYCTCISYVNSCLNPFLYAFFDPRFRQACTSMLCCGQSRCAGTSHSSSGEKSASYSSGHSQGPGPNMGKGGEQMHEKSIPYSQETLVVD
Summary of the method: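 Frozen Chem-5 cells stably expressing human APJ, thawed per supplier protocol, loaded 1 h with Calcium 6-QF dye in HBSS/20 mM HEPES/0.2% DMSO/2.5 mM probenecid, pH 7.6. Cells washed three times and rested 10 min, then read on FLIPR. Agonist response taken as maximum fluorescence change over baseline. pEC50 from four-parameter logistic fit; triplicates.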

Neprilysin (NEP) = Neprilysin (NEP) (Homo sapiens, UniProt P08473); assay: Proteolytic stability assessed as recombinant human NEP-mediated compound degradation by measuring half life incubated for 24 hrs by LC-MS analysis; assay type: ADME; conditions: recombinant human neprilysin (NEP)
Neprilysin (NEP), sequence (P08473 whole entry): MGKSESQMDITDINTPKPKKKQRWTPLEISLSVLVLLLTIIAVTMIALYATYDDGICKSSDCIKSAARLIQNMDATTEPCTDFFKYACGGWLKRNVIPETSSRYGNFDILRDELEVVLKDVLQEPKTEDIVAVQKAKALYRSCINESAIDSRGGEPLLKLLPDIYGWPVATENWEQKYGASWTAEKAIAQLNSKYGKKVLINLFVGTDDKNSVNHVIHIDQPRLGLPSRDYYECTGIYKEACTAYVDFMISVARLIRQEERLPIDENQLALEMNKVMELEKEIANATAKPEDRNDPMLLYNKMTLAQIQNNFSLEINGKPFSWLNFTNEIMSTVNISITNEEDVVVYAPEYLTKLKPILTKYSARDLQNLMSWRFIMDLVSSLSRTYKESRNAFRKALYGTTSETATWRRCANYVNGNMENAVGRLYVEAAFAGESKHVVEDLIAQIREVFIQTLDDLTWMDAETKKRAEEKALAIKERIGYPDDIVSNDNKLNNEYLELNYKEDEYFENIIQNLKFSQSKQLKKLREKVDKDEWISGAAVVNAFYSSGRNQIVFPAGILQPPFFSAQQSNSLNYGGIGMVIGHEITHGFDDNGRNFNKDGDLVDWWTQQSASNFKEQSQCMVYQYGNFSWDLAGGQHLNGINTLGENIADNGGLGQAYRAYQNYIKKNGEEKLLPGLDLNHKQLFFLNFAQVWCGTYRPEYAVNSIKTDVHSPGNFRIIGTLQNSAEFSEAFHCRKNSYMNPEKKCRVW

Apelin receptor [5] = molecular target: T2, Apelin receptor (Rattus norvegicus, UniProt Q9JHG3); assay: Displacement of [125I]-pyr-1-apelin-13 from EGFP tagged rat apelin receptor expressed in CHO cell membrane incubated for 3 hrs by gamma counter analysis; assay type: cell membranes
T2 sequence (Q9JHG3 whole entry): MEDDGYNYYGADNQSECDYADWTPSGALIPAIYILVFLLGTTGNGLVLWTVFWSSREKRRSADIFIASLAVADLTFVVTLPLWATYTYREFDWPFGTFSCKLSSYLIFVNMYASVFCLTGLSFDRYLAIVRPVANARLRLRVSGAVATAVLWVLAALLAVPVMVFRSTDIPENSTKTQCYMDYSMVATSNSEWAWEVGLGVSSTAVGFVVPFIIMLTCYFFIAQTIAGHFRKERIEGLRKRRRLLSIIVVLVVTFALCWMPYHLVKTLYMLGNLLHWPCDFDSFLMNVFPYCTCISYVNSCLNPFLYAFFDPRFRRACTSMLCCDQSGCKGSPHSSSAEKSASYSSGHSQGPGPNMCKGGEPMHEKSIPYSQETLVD
Summary of the method: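 Crude membranes (1 μg/assay) from CHO cells stably expressing wild-type rat APJ-EGFP, incubated 3 h at 20 °C with 0.2 nM [125I]-pyr-1-apelin-13 (Lys8 Bolton–Hunter monoiodinated) and competitor at various concentrations. Binding buffer: 50 mM HEPES, 5 mM MgCl2, 1% BSA, pH 7.5. Quenched with cold buffer, GF/C filtered and washed, gamma counted; triplicates.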

[6] = Protein binding in pooled human plasma at 100 uM incubated for 3 hrs by equilibrium dialysis method; assay type: ADME, cell-free; conditions: read-out: PPB (converted)
Summary of the method: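 Equilibrium dialysis. DMSO stock (1 mM) diluted to 100 μM final in 55% pooled human plasma stabilized with EDTA and MLN-4760, dialyzed against PBS pH 7.4 at 37 °C, 120 rpm, 3 h. Retentate diluted with PBS and dialysate with plasma, then quenched with 10% TFA/acetonitrile. Dans-YVG internal standard added, centrifuged, LC-MS.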

[7] = Stability in mouse plasma assessed as half life at 1 mM measured for 24 hrs by LC-MS analysis; assay type: ADME, cell-free; summary of the method: as §2
Neprilysin = Neprilysin (Homo sapiens, UniProt P08473); assay: Proteolytic stability assessed as recombinant human NEP-mediated compound degradation incubated for 24 hrs by LC-MS analysis; assay type: ADME
Neprilysin, sequence (P08473 whole entry): as the sequence (P08473 whole entry) above
Summary of the method: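 Recombinant human NEP diluted to 2 ng μL−1 in NEP-B buffer and preincubated 10 min at 37 °C. Peptide (1 mM aqueous solution) added and incubated at 37 °C. Aliquots taken at 0, 2, 10, 20 and 48 h, quenched and quantified by LC-MS; triplicate per time point.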

half-life at 1000 µM [3] | EC50 (Apelin receptor [4]) | half-life (Neprilysin (NEP)) | Ki (Apelin receptor [5]) | fraction unbound at 3 h, 100 µM [6] | half-life at 1000 µM [7] | Stability (Neprilysin) | SMILES | Activity (Mus musculus [1]) | Time (Mus musculus [2])
3.54 h | 6.76 nM | 40.3 h |  |  |  |  | CCCC[C@H](NC(=O)[C@@H]1CCCN1C(=O)CNC(=O)[C@H](CCCCN)NC(=O)[C@H](Cc1c[nH]cn1)NC(=O)[C@H](CO)NC(=O)[C@H](CC(C)C)N(C)C(=O)[C@H](CCCNC(=N)N)NC(=O)[C@@H]1CCCN1C(=O)[C@H](CCCNC(=N)N)NC(=O)[C@@H]1CCC(=O)N1)C(=O)NC(C)(C)C(=O)N[C@@H](Cc1ccc(Br)cc1)C(=O)O | 9.52 mmHg | 26 min
0.81 h | 4.27 nM | 10.3 h |  |  |  |  | CCCC[C@H](NC(=O)[C@@H]1CCCN1C(=O)CNC(=O)[C@H](CCCCN)NC(=O)[C@H](Cc1c[nH]cn1)NC(=O)[C@H](CO)NC(=O)[C@H](CC(C)C)NC(=O)[C@H](CCCNC(=N)N)NC(=O)[C@@H]1CCCN1C(=O)[C@H](CCCNC(=N)N)NC(=O)[C@@H]1CCC(=O)N1)C(=O)NC(C)(C)C(=O)N[C@@H](Cc1ccc(Br)cc1)C(=O)O | 23.88 mmHg | 60 min
1.31 h | 2.19 nM | 19 h | 0.676 nM |  |  |  | CCCC[C@H](NC(=O)[C@@H]1CCCN1C(=O)CNC(=O)[C@H](CCCCN)NC(=O)[C@H](Cc1c[nH]cn1)NC(=O)[C@H](CO)NC(=O)[C@H](CC(C)C)NC(=O)[C@H](CCCCNC(=N)N)NC(=O)[C@@H]1CCCN1C(=O)[C@H](CCCNC(=N)N)NC(=O)[C@@H]1CCC(=O)N1)C(=O)NC(C)(C)C(=O)N[C@@H](Cc1ccc(Br)cc1)C(=O)O | 26.44 mmHg | 60 min
2.58 h | 3.72 nM | 21.9 h | 0.372 nM |  |  |  | CCCC[C@H](NC(=O)[C@@H]1CCCN1C(=O)CNC(=O)[C@H](CCCCN)NC(=O)[C@H](Cc1c[nH]cn1)NC(=O)[C@H](CO)NC(=O)[C@H](CC1CCCCC1)NC(=O)[C@H](CCCCNC(=N)N)NC(=O)[C@@H]1CCCN1C(=O)[C@H](CCCNC(=N)N)NC(=O)[C@@H]1CCC(=O)N1)C(=O)NC(C)(C)C(=O)N[C@@H](Cc1ccc(Br)cc1)C(=O)O | 15.33 mmHg | 57 min
1.77 h | 2.4 nM | 22.1 h | 0.575 nM |  |  |  | CCCC[C@H](NC(=O)[C@@H]1CCCN1C(=O)CNC(=O)[C@H](CCCCN)NC(=O)[C@H](Cc1c[nH]cn1)NC(=O)[C@H](CO)NC(=O)[C@H](CC1CCCCC1)NC(=O)[C@H](CCCNC(=N)N)NC(=O)[C@@H]1CCCN1C(=O)[C@H](CCCNC(=N)N)NC(=O)[C@@H]1CCC(=O)N1)C(=O)NC(C)(C)C(=O)N[C@@H](Cc1ccc(Br)cc1)C(=O)O | 0.23 mmHg | 15 min
4.34 h | 3.8 nM | 47 h | 1.58 nM |  |  |  | CCCC[C@H](NC(=O)[C@@H]1CCCN1C(=O)CNC(=O)[C@H](CCCCN)NC(=O)[C@H](Cc1c[nH]cn1)NC(=O)[C@H](CO)NC(=O)[C@H](CC1CCCCC1)NC(=O)[C@H](CCCNC(=N)N)NC(=O)[C@@H]1CCCN1C(=O)[C@H](CCCNC(=N)N)NC(=O)[C@H](CCC(N)=O)NC(=O)[C@H](CCCNC(=N)N)NC(=O)[C@H](CCCNC(=N)N)NC(=O)[C@H](Cc1ccccc1)NC(=O)[C@@H](N)CCCCN)C(=O)NC(C)(C)C(=O)N[C@@H](Cc1ccc(Br)cc1)C(=O)O (H-KFRRQRPR[Cha]SHKGP[Nle][Aib][Phe(4-Br)]-OH) | 19.72 mmHg | 60 min

Further lines, the compound ahead of its results:

SMILES | half-life at 1000 µM [3] | EC50 (Apelin receptor [4]) | half-life (Neprilysin (NEP)) | Ki (Apelin receptor [5]) | fraction unbound at 3 h, 100 µM [6] | half-life at 1000 µM [7] | Stability (Neprilysin) | Activity (Mus musculus [1]) | Time (Mus musculus [2])
CCCC[C@H](NC(=O)[C@@H]1CCCN1C(=O)CNC(=O)[C@H](CCCCN)NC(=O)[C@H](Cc1c[nH]cn1)NC(=O)[C@H](CO)NC(=O)[C@H](CC(C)C)N(C)C(=O)[C@H](CCCNC(=N)N)NC(=O)[C@@H]1CCCN1C(=O)[C@H](CCCNC(=N)N)NC(=O)[C@H](CCC(N)=O)NC(=O)[C@H](CCCNC(=N)N)NC(=O)[C@H](CCCNC(=N)N)NC(=O)[C@H](Cc1ccccc1)NC(=O)[C@@H](N)CCCCN)C(=O)NC(C)(C)C(=O)N[C@@H](Cc1ccc(Br)cc1)C(=O)O (H-KFRRQRPR[NMeL]SHKGP[Nle][Aib][Phe(4-Br)]-OH) | 8.29 h | 2.75 nM | > 48 h |  | 0.45 | 0.99 h |  | 31.98 mmHg | 60 min
CCCC[C@H](NC(=O)[C@@H]1CCCN1C(=O)CNC(=O)[C@H](CCCCN)NC(=O)[C@H](Cc1c[nH]cn1)NC(=O)[C@H](CO)NC(=O)[C@H](CC(C)C)NC(=O)[C@H](CCCCNC(=N)N)NC(=O)[C@@H]1CCCN1C(=O)[C@H](CCCNC(=N)N)NC(=O)[C@H](CCC(N)=O)NC(=O)[C@H](CCCNC(=N)N)NC(=O)[C@H](CCCNC(=N)N)NC(=O)[C@H](Cc1ccccc1)NC(=O)[C@@H](N)CCCCN)C(=O)NC(C)(C)C(=O)N[C@@H](Cc1ccc(Br)cc1)C(=O)O (H-KFRRQRP[hArg]LSHKGP[Nle][Aib][Phe(4-Br)]-OH) | 3.06 h | 6.76 nM | 40.6 h | 0.832 nM |  |  |  | 40.45 mmHg | 60 min
CCCC[C@H](NC(=O)[C@@H]1CCCN1C(=O)CNC(=O)[C@H](CCCCN)NC(=O)[C@H](Cc1c[nH]cn1)NC(=O)[C@H](CO)NC(=O)[C@H](CC1CCCCC1)NC(=O)[C@H](CCCCNC(=N)N)NC(=O)[C@@H]1CCCN1C(=O)[C@H](CCCNC(=N)N)NC(=O)[C@H](CCC(N)=O)NC(=O)[C@H](CCCNC(=N)N)NC(=O)[C@H](CCCNC(=N)N)NC(=O)[C@H](Cc1ccccc1)NC(=O)[C@@H](N)CCCCN)C(=O)NC(C)(C)C(=O)N[C@@H](Cc1ccc(Br)cc1)C(=O)O (H-KFRRQRP[hArg][Cha]SHKGP[Nle][Aib][Phe(4-Br)]-OH) | 6.28 h | 4.37 nM | 46.4 h | 1.1 nM | 0.35 | 0.52 h |  | 44.9 mmHg | 60 min
CCCC[C@H](NC(=O)[C@@H]1CCCN1C(=O)CNC(=O)[C@H](CCCCN)NC(=O)[C@H](Cc1c[nH]cn1)NC(=O)[C@H](CO)NC(=O)[C@H](CC(C)C)N(C)C(=O)[C@H](CCCCNC(=N)N)NC(=O)[C@@H]1CCCN1C(=O)[C@H](CCCNC(=N)N)NC(=O)[C@H](CCC(N)=O)NC(=O)[C@H](CCCNC(=N)N)NC(=O)[C@H](CCCNC(=N)N)NC(=O)[C@H](Cc1ccccc1)NC(=O)[C@@H](N)CCCCN)C(=O)NC(C)(C)C(=O)N[C@@H](Cc1ccc(Br)cc1)C(=O)O (H-KFRRQRP[hArg][NMeL]SHKGP[Nle][Aib][Phe(4-Br)]-OH) | 5.63 h | 275 nM |  | 1.41 nM |  | 0.38 h | Stable | 34.69 mmHg | 60 min
